System: MS2 coat protein
Test: apparent Kd, MS2 coat protein; higher = weaker binding; RNA-MaP array; FMN 200 µM where present
In short: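 On Illumina sequencing-chip clusters, designs were transcribed by stalled E. coli RNA polymerase and titrated with SNAP-549-labelled MS2 coat protein (0.7 or 1.5 nM, doubling to 3 µM), without and then with constant ligand, in 100 mM Tris-HCl pH 7.5, 80 mM KCl, 4 mM MgCl2, BSA, DTT, yeast tRNA and Tween-20. Apparent Kd is the median of filtered per-cluster curve fits to green signal normalised to red-channel RNA signal and control-cluster median Fmax.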

[1] = designed as: OFF switch for flavin mononucleotide, no ligand
[2] = ligand present: flavin mononucleotide, designed as: OFF switch for flavin mononucleotide
[3] = designed as: ON switch for flavin mononucleotide, no ligand
[4] = ligand present: flavin mononucleotide, designed as: ON switch for flavin mononucleotide

Sequence	apparent Kd [1]	apparent Kd [2]	apparent Kd [3]	apparent Kd [4]
GCCGGAUUUGUGAGGAUAUACCUAUGGAUACAUAGGUAGAAGGCACAUGAGGAUCACCCAUGUUCCUCUCCGGC	49 nM	582 nM	–	–
GCCUCAUAGUAGAAGGGACUUAUACAGUAAUGUUUUUAGUGUAAAUAACAUGAGGAUCACCCAUGUCAGGAUAUACUAAGAGGC	9.24 nM	12.1 nM	–	–
GCCUGACAUGAGGAUCACCCAUGUGAGGAUAUUUGGAUUGAGGAGUAGCACAUAGUCCAAAGAAGGUAUGUGGG	24.7 nM	60.7 nM	–	–
GCCUUACCGGUCAGGAUAUACACCCGUCACUCCUUGUAGAAGGGACAUGAGGAUCACCCAUGUACAUUACAUUC	27.2 nM	26.8 nM	–	–
GCCUUAUCGGUCAGGAUAUACACUUGUUAGUUGUUGUAGAAGGGACAUGAGGAUCACCCAUGUACAUUACAUUG	23.2 nM	58.5 nM	–	–
GCCUUAUCUGUCAGGAUAUACAAUAAAAUAUUUUUGUAGAAGGGACAUGAGGAUCACCCAUGUACAUUACAUUG	42 nM	262 nM	–	–
GCGAAUAUGGGUUAGGAUAUGCGCGCAUGUACAUGAGGAUCACCCAUGUUUACGGGCGCCUUUGAGCAGAAGGAGCUAAUCAACGC	–	–	36.5 nM	27.6 nM
GCGAAUCAGUGAGGAUAUACAUAAAUUAUAACAGUAGAAGGCACAUACCUCAAGACAUGAGGAUCACCCAUGUGACAUAUCGCU	258 nM	488 nM	–	–
GCGAUUGCGUAGAAGGUACUAUAUAAUACACUGUAAGGAUAUACAUACAUGAGGAUCACCCAUGUAAAUGGAAUUUGCAAUCGC	–	–	6.93 nM	6.41 nM
GCGCGCGUUGUGAGGAUAUUGUGUGUGAAAGCGCGCGAGAAGGCACAUGAGGAUCACCCAUGUAAGGUGUGUGU	455 nM	392 nM	–	–
GCGCUGCGUCAGAAGGGCCGAAAAGAGAAGAUGGCAGGAUAUGACAUGAGGAUCACCCAUGUACACGUCGCCAUGGGUGUUGGU	184 nM	36.4 nM	–	–
GCGCUUAAACAGAAGGCCAAAUACAUGAGGAUCACCCAUGUCGAAUCAUGGAGGAUAUGUUAUUAAUUACACGCAGAUGAGCGC	–	–	124 nM	10.7 nM
GCGGAACAUGAGGAUCACCCAUGUAUCCGAAAUAUGGACUCACAGGAUAUCCCGAGUUGCCAGUCGGAGAAGGGUGACUCCAGC	–	–	12.3 nM	8.09 nM
GCGGCUAGUGCAGGAUAUCGGCGCGUGUAGCGCCGAGAAGGGCACAUGAGGAUCACCCAUGUGAUCAAUCACUGCUAAGGCCGC	4.83 nM	4.91 nM	–	–
GCGUAAUAGGUGUAGCUAGUCGUACAAGAAGGGUGGAGAACAUGAGGAUCACCCAUGUGGUCUAUACAGGAUAUUGUUAUACGC	–	–	176 nM	30.5 nM
GCGUAUAUAUGAUUUAUUUAACAGUCAGAAGGUGAGAAGACGACAUGAGGAUCACCCAUGUUAUUCAAGGAUAUGAUAAUGCGC	–	–	24.9 nM	11.4 nM
GCGUAUUAGGUGUAGCUAGACAUUCAAGAAGGGUGAAGAACAUGAGGAUCACCCAUGUAGUUUUUACAGGAUAUUGAUUUACGC	–	–	269 nM	14.9 nM
GCGUCAGAAUUAAUUGUGACAGGCAGAAGGCCAUAUUUCAUGUCAGACAUGAGGAUCACCCAUGUGGAGGAUAUGCAGUUACAC	43.4 nM	98.7 nM	–	–
GCGUCAGAAUUAAUUGUGACAUACAGAAGGCAAAAGUUAUGUUCAGACAUGAGGAUCACCCAUGUUGAGGAUAUGUAGAGAAUC	8.27 nM	7.1 nM	–	–
GCGUCAGAAUUAAUUGUGACAUACAGAAGGCAAAAUUAAGGAUAAGACAUGAGGAUCACCCAUGUUGAGGAUAUGUAGUGACGC	8.7 nM	7.57 nM	–	–
GCGUGGAAUACAGGAUAUGUUGUACAAUAAUCUUUGAGGCAUUGAGAUAAAACAGAAGGGUAAACAUGAGGAUCACCCAUGUAA	24.7 nM	19.6 nM	–	–
GCGUUCUUGUAGAAGGUACAUGAAAUCUAUUUUUAACACAUGAAACAUGAGGAUCACCCAUGUUGUAAGGAUAUACAUGAACGC	–	–	7.26 nM	6.09 nM
GCUACGUCAGGAUAUCUGAUGUCUAACUUCGGUUAGACAUCAGAGAAGGGACAUGAGGAUCACCCAUGUAGCAG	114 nM	112 nM	–	–
GCUAGAAGCGUGAAAUAUCACAUGAGGAUCACCCAUGUGACACAGGAUAUAACAAUAUCAGAAGGUUAGAAGGGUGAACACGCC	–	–	119 nM	32.9 nM
GCUAGACGUCGAGGAUAUGGGUGUGCGAGUCUUGGCACUGGACAUGAGGAUCACCCAUGUCGCUUCCAGAAGGCGACGUCCCUA	–	–	38.6 nM	6.39 nM
GCUAGGCAUGUCAGGAUAUGCUGUACCUUGGUACAGCAGAAGGGACAUGAGGAUCACCCAUGUGCCUAUCUAGC	42.9 nM	419 nM	–	–
GCUCGAUGCGCUGAGCACAUGAGGAUCACCCAUGUAAAAUAUCAGGAUAUUUACGUGCUUUAUGUAGAGAAGGGAUUAUCGAGC	–	–	101 nM	41.4 nM
